Compound activity (PubChem BioAssay)
Rows were chosen to be rich in hits. Some 2.3% of all compounds tested hit in one or more screens of this group.
FID counter: displaces DNA intercalator in HCV helicase counter-screen; DNA fluorescent intercalator displacement, fluorescence; inhibition, % at 7.9 µM; 290,000 compounds, 0.17% hits; AID 1845; in the data active = inhibition above about 37%;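 also: 0% = vehicle and 100% = reference compound; higher means more ethidium bromide displaced from hairpin DNA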
TRPC4 agonist: opens the mouse TRPC4 cation channel; B-score at 10 µM; HEK293 TRPC4beta/mu-opioid, Fluo4 calcium fluorescence; stronger effect = higher value; Q9QUQ5; 310,000 compounds, 0.49% hits;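 active = B-score above 5 SD of library B-scores, and initial fluorescence ratio not above library mean plus 5 SD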;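 also: positive B-score marks a calcium rise read as TRPC4 activation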
Target sequence (Q9QUQ5 whole entry, looked up): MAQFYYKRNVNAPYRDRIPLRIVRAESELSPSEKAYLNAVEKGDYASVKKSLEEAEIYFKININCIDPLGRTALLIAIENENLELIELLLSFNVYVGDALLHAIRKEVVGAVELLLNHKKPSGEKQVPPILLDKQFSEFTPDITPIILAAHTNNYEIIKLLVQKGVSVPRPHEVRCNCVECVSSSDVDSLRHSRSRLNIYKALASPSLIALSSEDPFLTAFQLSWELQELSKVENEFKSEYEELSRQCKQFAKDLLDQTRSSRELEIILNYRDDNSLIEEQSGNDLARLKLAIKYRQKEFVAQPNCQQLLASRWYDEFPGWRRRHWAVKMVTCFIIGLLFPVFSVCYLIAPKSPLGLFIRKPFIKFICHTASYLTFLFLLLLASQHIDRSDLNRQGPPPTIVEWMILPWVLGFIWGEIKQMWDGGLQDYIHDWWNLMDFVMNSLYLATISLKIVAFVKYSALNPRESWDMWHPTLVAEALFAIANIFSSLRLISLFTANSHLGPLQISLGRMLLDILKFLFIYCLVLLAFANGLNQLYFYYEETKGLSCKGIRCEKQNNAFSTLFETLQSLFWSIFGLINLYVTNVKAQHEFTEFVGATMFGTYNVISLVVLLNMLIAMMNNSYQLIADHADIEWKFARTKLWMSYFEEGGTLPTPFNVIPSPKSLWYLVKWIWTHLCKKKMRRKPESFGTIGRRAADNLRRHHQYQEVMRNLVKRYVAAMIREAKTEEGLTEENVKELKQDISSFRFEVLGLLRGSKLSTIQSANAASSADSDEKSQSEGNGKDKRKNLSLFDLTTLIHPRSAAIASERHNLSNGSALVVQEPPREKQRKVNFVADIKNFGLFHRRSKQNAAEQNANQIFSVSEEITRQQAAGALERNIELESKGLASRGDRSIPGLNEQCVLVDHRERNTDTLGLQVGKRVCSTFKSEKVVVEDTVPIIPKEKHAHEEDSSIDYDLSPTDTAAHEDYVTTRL
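Test system: HEK293 cells stably co-expressing mouse TRPC4beta and mu-opioid receptor | Schedule: Fluo4 dye loading 45 min at room temperature, 110 s recording | Measured by: Kinetic Fluo4 calcium fluorescence, 5 s baseline at 1 Hz | Evaluation: B score of integrated ratio | Controls: Buffer (low) and maximal DAMGO (high)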
TRPC4 block: inhibitors of mouse TRPC4 channel. B-score at 10 µM. Q9QUQ5. AID 2247. HEK293 TRPC4beta/mu-opioid, DAMGO-evoked Fluo4 calcium flux; stronger effect = lower value. 300,000 compounds, 0.39% hits;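 active = B-score over 3 SD under the library average, no early fluorescence shift, positive overall ratio signal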
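Assay system: HEK293 cells with stable TRPC4beta plus mu-opioid receptor expression; Probe or stimulus: DAMGO in two steps, submaximal then maximal; Dosing: single-point compound dosing; Measured by: Fluo4 calcium-dye fluorescence, kinetic read; Read-out basis: B score from integrated Fluo4 fluorescence ratio.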
TRPC6 activator: activators of mouse TRPC6 channel; HEK293-TRPC6 membrane potential dye fluorescence; stronger effect = higher value; Q61143; 310,000 compounds, 0.13% hits; B-score at 10 µM;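 active = B-score of the integrated fluorescence ratio above library mean plus 3 SD, and starting fluorescence ratio within library mean plus 5 SD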;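 also: higher score means more depolarization so channel activation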
TRPC4 potent: TRPC4 (mouse) allosteric potentiation | Q9QUQ5 | HEK293 TRPC4beta/mu-opioid, DAMGO EC20, Fluo-4 Ca2+ flux; stronger effect = higher value | B-score at 10 µM | 310,000 compounds, 0.42% hits;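 active = B-score of calcium response area above 5 SD of library B-scores, with initial fluorescence ratio within 5 SD of library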;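 also: B-score of integrated fluorescence ratio over time as area under calcium response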
TRPC6 inhibitor: blocks the mouse TRPC6 cation channel | HEK293-TRPC6, membrane potential dye, ACh-evoked depolarization; stronger effect = lower value | AID 2553 | B-score at 10 µM | Q61143 | 310,000 compounds, 1.1% hits;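 active = B-score under library mean minus 3 SD, initial fluorescence not abnormally high, positive integrated signal ratio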;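 also: B-score derived from integrated fluorescence ratio over the kinetic read; more negative B-score means stronger inhibition of depolarization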
TRPC4 spec 2: second selectivity test of TRPC6 inhibitors: effect on mouse TRPC4. shares compounds with TRPC6 inhibitor. HEK293 TRPC4/MOR, membrane potential dye fluorescence; channel activated by saturating DAMGO dose. inhibition, % at 10 µM. 920 compounds, 42% hits;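 active = compounds whose fluorescence signal differed from control wells by over 3 SD, either direction, in both duplicate plates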
TRPC4 spec: mouse TRPC4 off-target activity of TRPC6 inhibitors | shares compounds with TRPC6 inhibitor | HEK293 TRPC4/mu-opioid, membrane potential fluorescence | activity change, negative = inhibition, % at 10 µM | 920 compounds, 61% hits | AID 2777;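 active = rise or fall in signal beyond 3 SD of buffer-only wells in both replicate plates, either sign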;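 also: integrated kinetic ratio of fluorescence range over baseline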
HEK293 MPD ctr 2-1: second counter-screen for TRPC6 inhibitors: parental HEK293 cells; shares compounds with TRPC6 inhibitor; parental HEK293 membrane potential dye fluorescence; maximal acetylcholine challenge after compound addition; signal change vs control, % at 10 µM; 920 compounds, 31% hits;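 active = membrane potential signal moving either way by over 3 SD of the maximum-effect control, in both duplicate plates, meaning non-specific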
HEK293 MPD ctr-1: checks TRPC6 inhibitor effects in parental HEK293 cells; parental HEK293 membrane potential dye fluorescence; shares compounds with TRPC6 inhibitor; 920 compounds, 60% hits; membrane potential signal change, % at 10 µM;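 active = membrane potential signal shifting up or down by more than 3 SD of buffer-only wells, on both duplicate plates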
HEK293 MPD ctr-2: parental HEK293 nonspecific activity of TRPC6 modulators. shares compounds with TRPC6 inhibitor. membrane potential dye fluorescence. membrane potential signal change, % at 10 µM. 2,400 compounds, 51% hits. AID 488924;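 active = membrane potential signal moves up or down beyond 5 SD from buffer-only wells, on both duplicate plates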
HEK293 MPD ctr 2-2: parental HEK293 nonspecific activity of TRPC6 modulators, second screen; membrane potential dye fluorescence; after compound, maximal acetylcholine stimulation; shares compounds with TRPC6 inhibitor; inhibition, % at 10 µM; 2,400 compounds, 14% hits;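 active = membrane potential signal drops by more than 5 SD from the mean control signal, in both duplicate plates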;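 also: plate controls were acetylcholine ECmax control wells for no effect and buffer only wells for full effect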
TRPC4 ctr mod: mouse TRPC4 off-target activity of TRPC6 modulators; shares compounds with TRPC6 inhibitor; HEK293 TRPC4/mu-opioid, membrane potential fluorescence; percent change from control (negative = decrease, positive = increase), % at 10 µM; 2,400 compounds, 69% hits;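 active = membrane potential signal moved up or down beyond 5 SD of buffer control wells, in both duplicate plates, actives on both sides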;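 also: plate controls were assay buffer wells for no effect and DAMGO maximal-effect wells for full effect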
TRPC4 ctr inh 2: second selectivity test of TRPC6 modulators against mouse TRPC4; shares compounds with TRPC6 inhibitor; HEK293 TRPC4/mu-opioid, membrane potential dye fluorescence; stimulated with maximal-effect DAMGO; inhibition, % at 10 µM; 2,400 compounds, 55% hits; AID 488928;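 active = drop in membrane potential signal beyond 5 SD of the control wells in both duplicate plates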;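 also: TRPC4 counter screen for TRPC6 hits run under conditions tuned for TRPC6 not TRPC4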
TRPC6 inh conf: mouse TRPC6 inhibitor confirmation | shares compounds with TRPC6 inhibitor | HEK293-TRPC6, membrane potential dye, ACh-evoked depolarization | inhibition, % at 10 µM | 3,300 compounds, 43% hits;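 active = fluorescence ratio falls more than 5 SD below the full-stimulation control mean, in both duplicate runs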;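 also: integrated fluorescence ratio of peak minus minimum over baseline after agonist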
TRPC6 act conf: mouse TRPC6 activator confirmation; shares compounds with TRPC6 inhibitor; HEK293-TRPC6 membrane potential dye fluorescence, FDSS; activation, % at 10 µM; 2,800 compounds, 11% hits; AID 488961;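 active = ratio signal rise beyond 5 SD above unstimulated control wells' mean, seen in both duplicate runs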;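 also: plate controls were buffer EC0 wells for no effect and acetylcholine ECmax response for full effect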
* hit, by the source's call; i = inactive; · = no result shown.

SMILES	FID counter	TRPC4 agonist	TRPC4 block	TRPC6 activator	TRPC4 potent	TRPC6 inhibitor	TRPC4 spec 2	TRPC4 spec	HEK293 MPD ctr 2-1	HEK293 MPD ctr-1	HEK293 MPD ctr-2	HEK293 MPD ctr 2-2	TRPC4 ctr mod	TRPC4 ctr inh 2	TRPC6 inh conf	TRPC6 act conf
CCN1CCN(Cc2cccnc2)CC1	-3	i	i	i	i	i	·	·	·	·	·	·	·	·	·	·
OC(Cn1c2ccccc2c2ccccc21)C[n+]1cccc2ccccc21 (stereo not drawn)	24	i	i	i	i	-6.7*	i	-28%*	i	-334%*	·	·	·	·	59%*	i
CCCCCSc1cc(OC)c(CCNC)cc1OC	19	i	i	i	i	-6*	·	·	·	·	i	i	12%*	28%*	i	i
CSc1ccc(C(=O)C2CCCN(Cc3cnc(SC)nc3)C2)cc1 (stereo not drawn)	0	i	i	i	i	i	·	·	·	·	·	·	·	·	·	·
Clc1ccc2[nH]c3c(c2c1)CCNC3	12	i	i	i	i	-5.3*	·	·	·	·	i	i	i	35%*	i	i
CCCn1ncc(CN2CCCC(C(=O)c3cccc(OC)c3)C2)c1C (stereo not drawn)	3	i	i	i	i	-5.9*	·	·	·	·	124%*	i	28%*	i	50%*	·
CN1CCN(c2nc(N(C)C)oc(=O)c2C#N)CC1	2	i	i	i	i	i	·	·	·	·	·	·	·	·	·	·
C[N+]1(C)[C@@H]2CC(OC(=O)[C@H](CO)c3ccccc3)C[C@H]1[C@@H]1O[C@@H]12 (stereo partly drawn)	3	i	i	i	i	-8.2*	i	i	-9.0%*	i	·	·	·	·	93%*	i
OC(c1ccccc1)(c1ccccc1)C1CN2CCC1CC2 (stereo not drawn)	16	i	i	i	i	-7.9*	i	i	i	i	·	·	·	·	i	i
CC[n+]1c(/C=C/N(C)c2ccccc2)sc2ccc(Cl)cc21	-3	i	i	i	i	-6.3*	·	·	·	·	i	96%*	i	36%*	46%*	i
O=C(c1ccc(Cl)cc1)C1CCCN(C2CCSCC2)C1 (stereo not drawn)	19	i	-5*	i	i	-7*	·	·	·	·	130%*	i	28%*	50%*	44%*	·
Cc1cccc(CCNCc2cc3ccc(C)cc3[nH]c2=O)c1	-11	i	i	i	i	i	·	·	·	·	·	·	·	·	·	·
